# pIC50: −log10 of the molar value. Structures can show the parent of a compound that is named as a salt. Active and inactive are the calls of the source. The rule behind the calls is not given here.
# How the values were obtained:
# [1] = molecular target: DNA topoisomerase 2-alpha (Homo sapiens) (UniProt P11388); assay: Inhibition of DNA topoisomerase 2-mediated DNA fragmentation at 50 uM by gel electrophoresis analysis
# Method in brief: (§1)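 Topo II incubated with DNA and compound; products resolved by gel electrophoresis, with intact DNA as a single band and Topo II fragmentation giving multiple bands.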
# [2] = system: Nucleic Acid; assay: Displacement of ethidium bromide from DNA at 50 uM by fluorometric analysis; format: nucleic-acid assay
# Method in brief: (§2)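 Fluorescence read-out of ethidium bromide displacement from DNA; IC50 is concentration reducing ethidium bromide binding by 50%; tested up to 50 μM.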
# [3] = system: LoVo; assay: Cytotoxicity against human LoVo cells under oxic condition assessed as growth inhibition after 74 hrs by sulforhodamine B assay; format: functional, cell-based
# Method in brief: (§3)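 Cells grown in 96-well plates for 74 h across a range of test concentrations; growth measured by sulforhodamine B staining and IC50 taken as 50% inhibition of growth. Hypoxic arm held in an anaerobic chamber flushed with 95% N2/5% CO2; oxic arm in oxygen-rich conditions.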
# [4] = system: LoVo; assay: Cytotoxicity against human LoVo cells under hypoxic condition assessed as growth inhibition after 74 hrs by sulforhodamine B assay; format: functional, cell-based; method in brief: as §3
# [5] = system: MCF7; assay: Cytotoxicity against doxorubicin-sensitive human MCF7 cells under oxic condition assessed as growth inhibition after 74 hrs by sulforhodamine B assay; format: functional, cell-based; conditions: MCF7, 74 h; method in brief: as §3
# [6] = system: MCF7; assay: Cytotoxicity against doxorubicin-sensitive human MCF7 cells under hypoxic condition assessed as growth inhibition after 74 hrs by sulforhodamine B assay; format: functional, cell-based; conditions: MCF7, 74 h; method in brief: as §3
# [7] = system: MCF7; assay: Cytotoxicity against doxorubicin-resistant human MCF7 cells under oxic condition assessed as growth inhibition after 74 hrs by sulforhodamine B assay; format: functional, cell-based; conditions: MCF7, 74 h; method in brief: as §3
# [8] = system: MCF7; assay: Cytotoxicity against doxorubicin-resistant human MCF7 cells under hypoxic condition assessed as growth inhibition after 74 hrs by sulforhodamine B assay; format: functional, cell-based; conditions: MCF7, 74 h; method in brief: as §3
# [9] = molecular target: DNA topoisomerase 2-alpha (Homo sapiens) (UniProt P11388); assay: Inhibition of DNA topoisomerase 2-mediated DNA fragmentation at 10 uM pretreated with 1% O2 for 2 hrs measured by gel electrophoresis analysis
# Method in brief: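 Before the Topo II assay, compound incubated with rat liver S-9 fraction in 1% O2 or normal air for 2 h at 37 °C. Proteins were precipitated with ethanol and the sample centrifuged; the supernatant was then tested for inhibition of Topo II DNA fragmentation by gel electrophoresis.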
# [10] = system: Nucleic Acid; assay: Binding affinity to DNA assessed as increase in hypochromicity by UV-spectroscopic analysis with compound pretreatment with CYP450; format: nucleic-acid assay
# Method in brief: (§4)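 UV absorbance scans of compound recorded with sequentially increasing DNA concentrations; binding judged from hypochromicity and bathochromic shift. CYP450 pretreatment where applicable: incubation with rat liver S-9 fraction in 1% O2, 2 h, 37 °C, proteins precipitated with ethanol, supernatant after centrifugation used.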
# [11] = system: Nucleic Acid; assay: Binding affinity to DNA assessed as increase in hypochromicity by UV-spectroscopic analysis without compound pretreatment with CYP450; format: nucleic-acid assay; method in brief: as §4
# [12] = system: Nucleic Acid; assay: Binding affinity to DNA assessed as bathochromic shift by UV-spectroscopic analysis with compound pretreatment with CYP450; format: nucleic-acid assay; method in brief: as §4
# [13] = molecular target: DNA topoisomerase 2-alpha (Homo sapiens) (UniProt P11388); assay: Inhibition of DNA topoisomerase 2-mediated DNA fragmentation at 10 uM by gel electrophoresis analysis; method in brief: as §1
# [14] = molecular target: Nucleic Acid; assay: Displacement of ethidium bromide from DNA by fluorometric analysis; format: nucleic-acid assay; method in brief: as §2
# Sequence of DNA topoisomerase 2-alpha (Homo sapiens) (P11388 whole entry, the tested form may be a part): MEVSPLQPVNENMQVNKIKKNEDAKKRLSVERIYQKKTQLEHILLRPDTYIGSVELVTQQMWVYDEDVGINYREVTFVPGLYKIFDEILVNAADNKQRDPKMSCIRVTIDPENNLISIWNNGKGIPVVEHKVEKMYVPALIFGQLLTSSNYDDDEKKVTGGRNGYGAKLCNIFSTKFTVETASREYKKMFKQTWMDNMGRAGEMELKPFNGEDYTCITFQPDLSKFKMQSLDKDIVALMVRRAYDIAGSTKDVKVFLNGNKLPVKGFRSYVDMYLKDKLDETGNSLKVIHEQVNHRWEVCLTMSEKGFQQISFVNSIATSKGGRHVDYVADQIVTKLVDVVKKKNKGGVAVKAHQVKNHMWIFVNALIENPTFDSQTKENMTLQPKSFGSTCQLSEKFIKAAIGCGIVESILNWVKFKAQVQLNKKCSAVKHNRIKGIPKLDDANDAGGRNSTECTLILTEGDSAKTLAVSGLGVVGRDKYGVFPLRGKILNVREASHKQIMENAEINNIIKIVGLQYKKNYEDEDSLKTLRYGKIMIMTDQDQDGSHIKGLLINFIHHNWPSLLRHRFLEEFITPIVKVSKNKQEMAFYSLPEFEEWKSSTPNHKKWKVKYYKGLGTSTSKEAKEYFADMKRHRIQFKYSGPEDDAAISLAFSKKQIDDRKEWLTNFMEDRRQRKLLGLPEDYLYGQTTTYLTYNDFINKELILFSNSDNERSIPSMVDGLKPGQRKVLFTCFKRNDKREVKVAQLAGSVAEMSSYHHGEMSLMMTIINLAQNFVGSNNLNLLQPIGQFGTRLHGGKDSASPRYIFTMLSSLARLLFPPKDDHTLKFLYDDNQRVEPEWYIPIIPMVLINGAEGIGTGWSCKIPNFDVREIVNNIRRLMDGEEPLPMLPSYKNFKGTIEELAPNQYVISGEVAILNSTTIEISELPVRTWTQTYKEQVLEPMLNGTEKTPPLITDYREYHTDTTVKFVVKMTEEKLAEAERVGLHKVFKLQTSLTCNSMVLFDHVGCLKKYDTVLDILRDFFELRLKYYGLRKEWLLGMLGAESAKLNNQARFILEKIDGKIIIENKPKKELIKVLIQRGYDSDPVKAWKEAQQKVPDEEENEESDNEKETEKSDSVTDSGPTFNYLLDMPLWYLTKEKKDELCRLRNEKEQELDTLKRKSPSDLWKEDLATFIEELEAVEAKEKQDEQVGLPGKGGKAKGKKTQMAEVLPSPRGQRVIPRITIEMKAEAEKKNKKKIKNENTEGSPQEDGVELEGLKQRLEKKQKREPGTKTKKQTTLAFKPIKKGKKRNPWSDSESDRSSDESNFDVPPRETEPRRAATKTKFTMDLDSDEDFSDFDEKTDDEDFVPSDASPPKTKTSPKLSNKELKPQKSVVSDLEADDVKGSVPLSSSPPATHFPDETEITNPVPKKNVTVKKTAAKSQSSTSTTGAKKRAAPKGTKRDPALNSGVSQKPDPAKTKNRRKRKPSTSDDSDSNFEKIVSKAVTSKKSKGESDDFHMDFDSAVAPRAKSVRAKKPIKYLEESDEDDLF
Compound,inhibition [1],Activity [2],pIC50 [3],pIC50 [4],pIC50 [5],pIC50 [6],pIC50 [7],pIC50 [8],inhibition [9],Activity [10],Activity [11],Activity [12],inhibition [13],pIC50 [14]
C[N+](C)([O-])CCNc1ccc2c3c(nn2CC[N+](C)(C)[O-])-c2cnccc2C(=O)c13,inactive,inactive,< 4.60,5.82,< 4.60,5.30,< 4.60,5.89,Active,Active,inactive,Active,–,–
CN(C)CCNc1ccc2c3c(nn2CCN(C)C)-c2cnccc2C(=O)c13,–,–,5.89,5.48,6.05,5.40,6.00,5.92,Active,–,–,–,Active,5.17
O=C1c2c(O)ccc(O)c2C(=O)c2c(NCCNCCO)ccc(NCCNCCO)c21 [MITOXANTRONE HYDROCHLORIDE],–,–,7.00,6.05,7.00,6.00,5.33,< 5.00,–,–,–,–,–,5.35

# — ChEMBL document CHEMBL1921783, “Hypoxia activated prodrugs of a 9-aza-anthrapyrazole derivative that has promising anticancer activity” (J Med Chem, 2011)
